Shown are actives, neighbours in structure and some others; about 4.9% of the full set was active somewhere.
NPY2 pot ag: human NPY-Y2 potentiation or agonism, primary screen | P49146 | cells expressing NPY-Y2, potentiator/agonist read-out | activation, % at 3.6 µM | hit rate 0.45% among 220,000; in the data active = activation above about 27%;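 note: cells stimulated with NPY near EC25 plus isoproterenol at EC100; 0% = vehicle plus submaximal agonist and 100% = vehicle plus saturating agonist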
RAM inhibit: yeast RAM network inhibition; S. cerevisiae dse1pr::URA3 reporter, 5-FOA growth OD615, 2 d; analog-sensitive cbk1-as2 kinase mutant strain; inhibition, % at 50 µM; hit rate 1.8% among 190,000; AID 868;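 active = inhibition above a set limit, 3 SD over mean compound inhibition, cut at about 8.4% in these data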;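 note: 0% = DMSO-only wells with no growth and 100% = 10 µM 1-NA-PP1 full growth; inhibition rescues growth on 5-FOA so higher OD means more RAM inhibition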
NPY-Y1 antag: NPY-Y1 (human) receptor antagonism; HEK293-CNG Y1 cells, membrane potential fluorescence; NPY at EC95, then isoproterenol; inhibition, % at 3.6 µM; hit rate 1% among 200,000; AID 1040;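 active = inhibition above the campaign mean inhibition of all tested compounds plus 3 SD, cut at about 20% in these data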;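 note: 0% = DMSO wells given NPY plus isoproterenol and 100% = isoproterenol alone without NPY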
Target sequence (P25929 whole entry, looked up): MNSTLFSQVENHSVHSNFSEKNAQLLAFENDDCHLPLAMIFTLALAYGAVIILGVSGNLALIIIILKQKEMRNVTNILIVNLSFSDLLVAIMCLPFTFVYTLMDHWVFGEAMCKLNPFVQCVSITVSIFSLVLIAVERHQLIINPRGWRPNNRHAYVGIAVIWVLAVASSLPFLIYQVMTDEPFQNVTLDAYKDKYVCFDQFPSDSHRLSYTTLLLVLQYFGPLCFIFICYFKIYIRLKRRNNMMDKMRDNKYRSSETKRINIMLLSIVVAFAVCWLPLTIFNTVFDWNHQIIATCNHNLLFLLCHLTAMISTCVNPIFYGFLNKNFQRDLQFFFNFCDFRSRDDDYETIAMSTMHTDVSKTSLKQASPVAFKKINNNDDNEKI
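Assay system: HEK293 Y1/CNG channel cell line; Doses: single compound dose of 3.6 µM, 0.4% DMSO; Timing: dye 3 h, compound 60 min room temperature, stimulation 45 min; Technique: Membrane-potential fluorescent dye readout; Measure: % inhibition of NPY effect.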
NPY-Y2 antag: antagonists of human neuropeptide Y receptor Y2. NPY-Y2 expressing cells, antagonist mode. inhibition, % at 2.7 µM. hit rate 0.99% among 140,000. AID 793; in the data active = inhibition above about 17%;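 note: 0% = vehicle with agonist challenge and 100% = reference antagonist with challenge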
NPY-Y1 PAM-ag: potentiates or activates human NPY-Y1 receptor. P25929. NPY-Y1 expressing cells, potentiator/agonist activation. activation, % at 3.6 µM. hit rate 0.37% among 220,000. AID 1304; in the data active = activation above about 33%, passing the limit was not always enough;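 note: cells stimulated with NPY at EC10 then isoproterenol at EC100; 0% = low agonist plus stimulus and 100% = saturating agonist plus stimulus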
WT yeast gro inh: growth inhibition of WT yeast, mitochondrial fusion screen; mitochondrial fusion phenotypic screen, WT strain; inhibition, % at 10 µM; hit rate 2.1% among 190,000; in the data active = inhibition above about 58%; tested in S. cerevisiae
An asterisk follows results filed as active; ! = not active in a repeat.

Screening Cc1ccc(S(=O)(=O)N(C)Cc2cc3ccccc3[nH]c2=O)cc1 returned NPY2 pot ag 9, RAM inhibit 2, NPY-Y1 antag -9, NPY-Y2 antag 3, NPY-Y1 PAM-ag 3 and WT yeast gro inh -14.
For N#C/C(=C(/O)c1ccco1)c1nc2ccccc2s1 the results were NPY2 pot ag 19, RAM inhibit 6, NPY-Y1 antag -8, NPY-Y2 antag -2, NPY-Y1 PAM-ag 19 and WT yeast gro inh 12.
COc1ccc(Nc2ccc3c(c2)=NC2(CCCCC2)[N+]=3[O-])cc1 was read as NPY2 pot ag 25, RAM inhibit 8.9*, NPY-Y1 antag -14, NPY-Y2 antag -3, NPY-Y1 PAM-ag 26 and WT yeast gro inh 30.
`CCCC12CN3CCN(CC(C3)/C1=N\NC(=O)c1ccc(C(C)(C)C)cc1)C2` gave NPY2 pot ag 1, RAM inhibit 3, NPY-Y1 antag 5, NPY-Y2 antag 6, NPY-Y1 PAM-ag -14 and WT yeast gro inh 98*.
For COc1ccc(/C=N/N(Cc2ccccc2)c2ccccc2)cc1O the results were NPY2 pot ag 23, RAM inhibit 4, NPY-Y1 antag 5, NPY-Y1 PAM-ag 17 and WT yeast gro inh 83*.
Nc1cc(N)nc(SCC(=O)N2CCc3ccccc32)n1 was read as NPY2 pot ag -2, RAM inhibit 2, NPY-Y1 antag 0, NPY-Y2 antag -2, NPY-Y1 PAM-ag 17 and WT yeast gro inh 99*.
`O=C(Oc1cccc2c(O)cccc12)c1ccccc1` gave NPY2 pot ag 3, RAM inhibit -2, NPY-Y1 antag -1, NPY-Y2 antag 1, NPY-Y1 PAM-ag -6 and WT yeast gro inh 60*.
Cc1c(Cl)ccc2c1NC(=O)[C@]21N[C@@H](Cc2ccccc2)[C@H]2C(=O)N(c3ccc(F)cc3)C(=O)[C@H]21 was read as NPY2 pot ag 23, RAM inhibit 8.5*, NPY-Y1 antag -6, NPY-Y2 antag 0, NPY-Y1 PAM-ag 0 and WT yeast gro inh 12.
`Cc1ccc(-c2nnc(SCc3ccc(C#N)cc3)n2Cc2ccco2)cc1` gave NPY2 pot ag -12, RAM inhibit 1, NPY-Y1 antag 21*, NPY-Y2 antag 20*, NPY-Y1 PAM-ag 0 and WT yeast gro inh 13.
`COc1ccc(N(CC(=O)NC2CCCC2)C(=O)Cn2nnc(-c3ccc(F)cc3)n2)cc1OC` gave NPY2 pot ag -4, RAM inhibit 9.3*, NPY-Y1 antag 0, NPY-Y2 antag 3, NPY-Y1 PAM-ag 4 and WT yeast gro inh 0.
Screening COc1ccc(-c2nc(C#N)c(NCC3CCCO3)o2)cc1OC (configuration not stated) returned NPY2 pot ag -1, RAM inhibit 0, NPY-Y1 antag -6, NPY-Y2 antag 3, NPY-Y1 PAM-ag -30 and WT yeast gro inh 8.
For CCO[C@H]1OC(C(=O)Nc2ccccc2)=C[C@@H](c2csc3ccccc23)[C@@H]1CCCO the results were NPY2 pot ag 8, RAM inhibit 6, NPY-Y1 antag -1, NPY-Y1 PAM-ag -20 and WT yeast gro inh 72*.
For O=[N+]([O-])c1ccc(NC(=S)NCCc2ccccc2)cc1 the results were NPY2 pot ag 12, RAM inhibit 2, NPY-Y1 antag -10, NPY-Y2 antag 1, NPY-Y1 PAM-ag 23 and WT yeast gro inh 81*.
`COc1ccccc1-c1cc(SC)c(C#N)c(=O)o1` gave NPY2 pot ag 10, RAM inhibit 9.3*, NPY-Y1 antag -1, NPY-Y2 antag -2, NPY-Y1 PAM-ag 1 and WT yeast gro inh -5.
For C=CCc1ccccc1OCC(O)CN1CCN(c2ccc(OC)cc2)CC1 (configuration not stated) the results were NPY2 pot ag 80*, RAM inhibit 0, NPY-Y1 antag -15, NPY-Y2 antag 4, NPY-Y1 PAM-ag 91* and WT yeast gro inh -5.
Cc1[nH]c2ccccc2c1C(=O)COC(=O)Cn1c(C(F)(F)F)nc2ccccc21 was read as NPY2 pot ag 12, RAM inhibit 1, NPY-Y1 antag -1, NPY-Y2 antag 4, NPY-Y1 PAM-ag -34 and WT yeast gro inh -1.
O=C(Nc1ccccc1)c1cccc(S(=O)(=O)Oc2ccc([N+](=O)[O-])cc2)c1 was read as NPY2 pot ag -8, RAM inhibit 10*, NPY-Y1 antag 5, NPY-Y2 antag 4, NPY-Y1 PAM-ag -19 and WT yeast gro inh 19.

Assay outcomes deposited in PubChem by several laboratories.
